In ChEMBL document CHEMBL4219092, “Design and synthesis of 1-(1-benzothiophen-7-yl)-1H-pyrazole, a novel series of G protein-coupled receptor 52 (GPR52) agonists” (Bioorg Med Chem, 2018):
Values after ≈ are worked out from the molar mass of the structure shown. Active and inactive are the calls of the source. The rule behind the calls is not given here.

How the values were obtained:
[1] = molecular target: T1, G-protein coupled receptor 52 (Homo sapiens, UniProt Q9Y2T5); assay: Agonist activity at human GPR52 expressed in CHO cells assessed as increase in cAMP level after 30 mins by AlphaScreen assay; type: functional, cell-based
T1 sequence (Q9Y2T5 whole entry): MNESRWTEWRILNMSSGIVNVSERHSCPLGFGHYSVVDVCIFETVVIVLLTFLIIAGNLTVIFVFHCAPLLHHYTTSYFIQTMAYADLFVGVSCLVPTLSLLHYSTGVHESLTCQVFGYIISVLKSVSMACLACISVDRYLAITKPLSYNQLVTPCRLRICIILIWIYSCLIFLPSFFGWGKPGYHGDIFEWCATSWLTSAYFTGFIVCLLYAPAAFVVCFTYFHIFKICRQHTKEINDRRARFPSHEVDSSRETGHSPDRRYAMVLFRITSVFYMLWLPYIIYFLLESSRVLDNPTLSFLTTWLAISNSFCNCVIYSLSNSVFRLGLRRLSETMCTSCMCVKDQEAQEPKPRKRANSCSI
Procedure, shortened: (§1)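 CHO cells stably expressing human GPR52 (10,000 cells) were incubated with compound for 30 min at 37°C in HBSS with 5 mM HEPES pH 7.6, 0.5% BSA, 100 μM IBMX and 100 μM Ro20-1724. Anti-cAMP acceptor beads and biotinylated cAMP donor beads were then added, with overnight incubation at room temperature, and AlphaScreen was read. EC50 comes from mean curves (n=2-4) relative to the 50% response of 1 μM of a benzofuran reference agonist. Emax is expressed relative to that reference.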

[2] = Aqueous solubility of the compound at pH 6.8 by HPLC analysis; type: physicochemical
Procedure, shortened: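 Compound from DMSO stock was added to aqueous buffer at pH 6.8 (JP 15th edition second disintegration fluid) and incubated. Precipitate was removed by filter-plate filtration, and the dissolved compound in the filtrate was quantified by HPLC.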

[3] = Cmax in ICR mouse at 0.1 mg/kg, iv and 1 mg/kg, po administered as cassette dose by LC-MS/MS analysis; type: ADME, organism-based; details: in vivo
Procedure, shortened: (§2)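 Male ICR mice (n=3), cassette dosing at 0.1 mg/kg i.v. or 1 mg/kg p.o. Blood was collected and centrifuged to plasma. Plasma was deproteinized and centrifuged, and the supernatant was analysed by LC/MS/MS. AUC covers 0 to 8 h. Values are averages of 3 mice.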

[4] = Tmax in ICR mouse at 0.1 mg/kg, iv and 1 mg/kg, po administered as cassette dose by LC-MS/MS analysis; type: ADME, organism-based; details: in vivo; procedure, shortened: as §2
[5] = AUC (0 to 8 hrs) in ICR mouse at 1 mg/kg, po administered as cassette dose by LC-MS/MS analysis; type: ADME, organism-based; set-up: time < 8 hr, dose 1 mg/kg, route oral; details: in vivo; procedure, shortened: as §2
[6] = Total clearance in ICR mouse at 0.1 mg/kg, iv and 1 mg/kg, po administered as cassette dose by LC-MS/MS analysis; type: ADME, organism-based; details: in vivo; procedure, shortened: as §2
[7] = Oral bioavailability in ICR mouse at 1 mg/kg administered as cassette dose by LC-MS/MS analysis; type: ADME, organism-based; details: in vivo; procedure, shortened: as §2
[8] = test system: MDR; assay: Substrate activity at MDR (unknown origin) assessed as efflux ratio; type: ADME; details: human, not told
[9] = Protein binding in mouse plasma at 1 uM; type: ADME, cell-free; details: read-out: PPB (converted)
[10] = test system: Mus musculus; assay: Reversal of methamphetamine-induced hyperlocomotion in po dosed ICR mouse pretreated 60 mins post habituation followed by methamphetamine injection after 60 mins measured for 150 mins; type: functional, organism-based
Procedure, shortened: (§3)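 Male ICR mice (7-8 weeks) were placed individually in locomotor monitors and habituated for 60 min. Drug was then given p.o. (test agent 10 or 30 mg/kg; haloperidol 0.3 mg/kg). Methamphetamine 2 mg/kg s.c. was injected 60 min later, and activity counts were recorded for 150 min after drug dosing. Data are mean ± S.E.M., n=6-7 per group, analysed by Williams' test against vehicle+MAP.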

[11] = test system: Mus musculus; assay: Toxicity in ICR mouse assessed as sedation at 10 and 30 mg/kg, po measured over 60 mins; type: organism-based; details: in vivo, 1 h
[12] = test system: Mus musculus; assay: Toxicity in ICR mouse assessed as general malaise at 10 and 30 mg/kg, po measured over 60 mins; type: organism-based; details: in vivo, 1 h
[13] = molecular target: T1, G-protein coupled receptor 52; assay: Agonist activity at human GPR52 expressed in CHO cells assessed as increase in cAMP level after 30 mins by AlphaScreen assay relative to N-(2-hydroxyethyl)-3-[2-[3-(trifluoromethyl)benzyl]-1-benzofuran-4-yl]benzamide; type: functional, cell-based; procedure, shortened: as §1
[14] = test system: Mus musculus; assay: Reversal of methamphetamine-induced hyperlocomotion in ICR mouse at 0.3 mg/kg, po pretreated 60 mins post habituation followed by methamphetamine injection after 60 mins measured for 150 mins; type: functional, organism-based; procedure, shortened: as §3

SMILES	EC50 [1]	solubility [2]	Emax [13]	further results
Cc1c(C(=O)NCCO)c(CO)nn1-c1cccc2cc(Cc3cccc(C(F)(F)F)c3)sc12	0.146 µM	18 µg/mL (≈ 36.8 µM)	96%	
O=C(NCCO)c1cnn(-c2cccc3cc(Cc4cccc(C(F)(F)F)c4)sc23)c1	0.087 µM	< 0.09 µg/mL	73%	
COCCNC(=O)c1cnn(-c2cccc3cc(Cc4cccc(C(F)(F)F)c4)sc23)c1C	0.062 µM	1.3 µg/mL (≈ 2.75 µM)	84%	
Cn1nc(-c2cccc3cc(Cc4cccc(C(F)(F)F)c4)sc23)cc1C(=O)NCCO	0.045 µM	< 0.08 µg/mL	110%	
COCCNC(=O)c1cnn(-c2cccc3cc(Cc4cccc(C(F)(F)F)c4)sc23)c1	0.062 µM	< 0.08 µg/mL	81%	
O=C(CCCN1CCC(O)(c2ccc(Cl)cc2)CC1)c1ccc(F)cc1				Activity [14]: Active

The next lines start with results.

EC50 [1]	solubility [2]	Emax [13]	SMILES	further results
0.021 µM	21 µg/mL (≈ 42.9 µM)	103%	Cc1nn(-c2cccc3cc(Cc4cccc(C(F)(F)F)c4)sc23)c(CO)c1C(=O)NCCO	Cmax [3]: 83 ng/mL; Tmax [4]: 1.7 h; AUC(0-t) at 8 h [5]: 406 ng·h/mL; clearance [6]: 12.4 mL/min/kg; bioavailability [7]: 29.9%; efflux ratio [8]: 1.7; fraction unbound at 1 µM [9]: 0.02; Activity [10]: Dose-dependent effect; Activity [11]: Non-Toxic; Activity [12]: Non-Toxic
0.015 µM	12 µg/mL (≈ 25.3 µM)	110%	Cc1nn(-c2cccc3cc(Cc4cccc(C(F)(F)F)c4)sc23)c(C)c1C(=O)NCCO	
0.017 µM	2.9 µg/mL (≈ 5.95 µM)	104%	COCCNC(=O)c1c(C)nn(-c2cccc3cc(Cc4cccc(C(F)(F)F)c4)sc23)c1C	
0.0096 µM	< 0.1 µg/mL	89%	COCCNC(=O)c1cn(-c2cccc3cc(Cc4cccc(C(F)(F)F)c4)sc23)nc1C	
0.0052 µM	< 0.1 µg/mL	102%	Cc1nn(-c2cccc3cc(Cc4cccc(C(F)(F)F)c4)sc23)cc1C(=O)NCCO	
